Assay results taken from PMC5615838 (Toxicology Reports, 2016).

Assays:
[1] = system: GPCRs, ion channels, nuclear receptors, transporters; assay: lead profiling receptor screen; format: binding; conditions: 10 μM
[2] = target: hERG (Homo sapiens, UniProt Q12809); assay: hERG electrophysiology; format: cell-based
[3] = target: T1, CYP1A2 (Homo sapiens, UniProt P05177); assay: CYP inhibition, LC–MS/MS assay in human liver microsomes; format: in vitro ADME; conditions: pooled human liver microsomes, probe phenacetin
T1 sequence (P05177 1-516): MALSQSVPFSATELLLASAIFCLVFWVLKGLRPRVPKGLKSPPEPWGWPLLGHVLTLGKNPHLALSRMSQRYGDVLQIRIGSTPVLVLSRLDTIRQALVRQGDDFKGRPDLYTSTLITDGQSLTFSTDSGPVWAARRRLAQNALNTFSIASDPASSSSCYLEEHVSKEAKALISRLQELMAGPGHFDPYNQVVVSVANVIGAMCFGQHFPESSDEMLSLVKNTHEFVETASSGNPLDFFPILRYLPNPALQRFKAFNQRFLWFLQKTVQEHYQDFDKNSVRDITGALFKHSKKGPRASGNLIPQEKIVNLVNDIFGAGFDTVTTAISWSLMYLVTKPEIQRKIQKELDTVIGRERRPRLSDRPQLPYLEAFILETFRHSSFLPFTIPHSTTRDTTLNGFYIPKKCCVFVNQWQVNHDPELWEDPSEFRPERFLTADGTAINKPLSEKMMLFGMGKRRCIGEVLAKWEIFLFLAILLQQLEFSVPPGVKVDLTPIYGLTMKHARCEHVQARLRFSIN
In short: (§1)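 Follow-up CYP panel in pooled human liver microsomes with CYP-specific probe substrates; CYP-specific metabolites quantified by LC-MS/MS. Test compound at 10 μM. Percent inhibition reported.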

[4] = target: CYP2C19 (Homo sapiens, UniProt P33261); assay: as above; format: in vitro ADME; conditions: pooled human liver microsomes, probe S-mephenytoin
In short: as §1

[5] = target: CYP2D6 (Homo sapiens, UniProt P10635); assay: as above; format: in vitro ADME; conditions: pooled human liver microsomes, probe bufuralol
In short: as §1

[6] = target: CYP3A4 (Homo sapiens, UniProt P08684); assay: as above; format: in vitro ADME; conditions: pooled human liver microsomes, probe midazolam
In short: as §1

[7] = in vitro metabolism in rat liver microsomes; format: in vitro ADME; conditions: 50 μM, 120 min
[8] = system: S. typhimurium strains TA98, TA100, TA1535, TA1537 and E. coli strain WP2 uvrA; assay: bacterial reverse mutation test; format: cell-based, Salmonella typhimurium, Escherichia coli; conditions: 50–5000 μg/plate, plate incorporation and pre-incubation, ±S9
[9] = system: bone marrow PCEs; assay: in vivo micronucleus assay; parameters: species or system mouse; conditions: 500, 1000, 2000 mg/kg bw/day (oral), 2 days, male CD-1 mice
[10] = 90-day subchronic toxicity study, diet; format: in vivo, rat
In short: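 Sprague-Dawley Crl:CD(SD) rats, 20/sex/group, received test compound continuously in the diet at 0, 10, 30 or 100 mg/kg bw/day for 90 consecutive days. Body-weight gain and food consumption were monitored. Clinical signs were recorded throughout treatment.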

[11] = definitive developmental toxicity study; format: in vivo, rat
[12] = JECFA SPET dietary exposure estimate; parameters: species or system human; conditions: 28- and 90-day toxicology studies

hERG, sequence (Q12809 whole entry): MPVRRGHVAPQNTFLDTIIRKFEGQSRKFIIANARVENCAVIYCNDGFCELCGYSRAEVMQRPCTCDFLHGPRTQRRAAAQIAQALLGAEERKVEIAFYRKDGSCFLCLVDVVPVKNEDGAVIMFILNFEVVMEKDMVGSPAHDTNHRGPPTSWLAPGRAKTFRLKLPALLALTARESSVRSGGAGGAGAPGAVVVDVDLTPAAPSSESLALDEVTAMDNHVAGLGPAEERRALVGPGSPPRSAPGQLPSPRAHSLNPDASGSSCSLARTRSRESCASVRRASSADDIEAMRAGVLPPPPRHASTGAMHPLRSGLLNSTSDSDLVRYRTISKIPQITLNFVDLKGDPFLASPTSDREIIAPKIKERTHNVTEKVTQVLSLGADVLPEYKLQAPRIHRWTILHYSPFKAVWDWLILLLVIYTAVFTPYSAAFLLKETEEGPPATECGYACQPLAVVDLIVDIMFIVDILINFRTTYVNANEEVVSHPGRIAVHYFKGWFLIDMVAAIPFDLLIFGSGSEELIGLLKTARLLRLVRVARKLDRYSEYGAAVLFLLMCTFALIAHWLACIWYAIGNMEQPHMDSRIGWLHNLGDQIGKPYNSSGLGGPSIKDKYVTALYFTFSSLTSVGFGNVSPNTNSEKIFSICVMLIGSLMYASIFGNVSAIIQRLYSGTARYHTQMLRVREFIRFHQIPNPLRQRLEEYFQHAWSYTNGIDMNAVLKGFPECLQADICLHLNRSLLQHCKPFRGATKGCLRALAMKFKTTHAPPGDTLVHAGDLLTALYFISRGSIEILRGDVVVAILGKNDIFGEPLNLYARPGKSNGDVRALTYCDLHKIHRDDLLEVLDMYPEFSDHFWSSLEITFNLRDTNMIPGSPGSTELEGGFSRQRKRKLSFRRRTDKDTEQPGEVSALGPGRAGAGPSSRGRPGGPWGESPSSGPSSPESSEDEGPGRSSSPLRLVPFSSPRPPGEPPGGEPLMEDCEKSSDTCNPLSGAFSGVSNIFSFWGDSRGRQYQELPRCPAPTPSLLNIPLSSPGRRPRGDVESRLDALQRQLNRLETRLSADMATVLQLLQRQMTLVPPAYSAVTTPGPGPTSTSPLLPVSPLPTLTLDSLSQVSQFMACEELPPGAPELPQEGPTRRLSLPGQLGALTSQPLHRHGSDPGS
CYP2D6, sequence (P10635 whole entry): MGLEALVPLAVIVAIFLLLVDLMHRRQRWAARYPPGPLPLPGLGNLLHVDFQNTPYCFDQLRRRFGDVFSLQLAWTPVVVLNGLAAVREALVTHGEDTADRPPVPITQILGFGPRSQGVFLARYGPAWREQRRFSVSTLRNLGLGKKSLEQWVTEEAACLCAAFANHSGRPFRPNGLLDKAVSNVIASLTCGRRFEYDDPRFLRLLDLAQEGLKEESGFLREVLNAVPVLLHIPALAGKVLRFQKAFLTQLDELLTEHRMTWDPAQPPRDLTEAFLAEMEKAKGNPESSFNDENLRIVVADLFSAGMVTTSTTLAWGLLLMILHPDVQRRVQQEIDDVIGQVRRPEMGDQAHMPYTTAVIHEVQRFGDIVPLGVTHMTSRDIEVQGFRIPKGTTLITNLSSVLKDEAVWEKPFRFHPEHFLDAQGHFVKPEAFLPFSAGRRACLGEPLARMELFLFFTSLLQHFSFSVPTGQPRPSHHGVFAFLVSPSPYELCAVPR
CYP3A4, sequence (P08684 whole entry): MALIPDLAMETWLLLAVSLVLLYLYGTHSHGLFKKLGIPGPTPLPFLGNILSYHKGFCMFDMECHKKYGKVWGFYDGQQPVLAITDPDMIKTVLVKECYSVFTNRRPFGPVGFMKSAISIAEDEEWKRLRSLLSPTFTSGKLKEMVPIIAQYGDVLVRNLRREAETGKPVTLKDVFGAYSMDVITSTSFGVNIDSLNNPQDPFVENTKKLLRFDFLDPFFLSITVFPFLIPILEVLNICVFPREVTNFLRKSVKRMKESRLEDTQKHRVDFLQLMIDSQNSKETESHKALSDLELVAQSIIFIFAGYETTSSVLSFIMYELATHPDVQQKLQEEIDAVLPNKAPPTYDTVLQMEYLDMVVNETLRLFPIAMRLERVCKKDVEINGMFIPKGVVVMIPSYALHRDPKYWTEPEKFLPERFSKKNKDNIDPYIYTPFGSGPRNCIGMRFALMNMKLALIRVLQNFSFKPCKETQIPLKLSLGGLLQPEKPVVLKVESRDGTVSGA
CYP2C19, sequence (P33261 whole entry): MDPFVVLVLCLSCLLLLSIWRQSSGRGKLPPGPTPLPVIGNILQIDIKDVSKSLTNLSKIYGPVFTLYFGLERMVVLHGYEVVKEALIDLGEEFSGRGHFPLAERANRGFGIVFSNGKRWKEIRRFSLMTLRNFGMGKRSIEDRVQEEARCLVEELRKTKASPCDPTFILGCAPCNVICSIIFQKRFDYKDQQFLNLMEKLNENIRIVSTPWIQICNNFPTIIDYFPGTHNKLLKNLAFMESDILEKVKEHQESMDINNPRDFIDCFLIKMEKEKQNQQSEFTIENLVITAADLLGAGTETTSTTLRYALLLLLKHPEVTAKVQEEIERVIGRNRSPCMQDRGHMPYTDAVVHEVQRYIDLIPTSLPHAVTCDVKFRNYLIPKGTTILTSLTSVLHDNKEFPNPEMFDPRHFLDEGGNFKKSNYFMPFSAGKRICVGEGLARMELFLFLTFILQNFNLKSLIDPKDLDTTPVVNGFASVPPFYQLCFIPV

Cc1noc(C)c1Cn1cc(N2C(=O)CN(Cc3cccc(O)c3)C2=O)cn1 [S6821, 3-(1-((3,5-dimethylisoxazol-4-yl)methyl)-1H-pyrazol-4-yl)-1-(3-hydroxybenzyl)imidazolidine-2,4-dione]
significant responses (≥50% inhibition or stimulation) [1]: No significant responses | inhibition at 10 µM [2]: < 10% | inhibition at 10 µM [3]: 18% | inhibition at 10 µM [4]: 8% | inhibition at 10 µM [5]: -2% | inhibition at 10 µM [6]: 4% | parent S6821 remaining, peak area % of time 0 [7]: 56% | Reverse mutation (in vitro), Result [8]: Negative | Micronucleus formation (in vivo), Result [9]: Negative | NOAEL ([10]; 10, 30, 100 mg/kg bw/day food ad-mix, 90 days, both sexes): 100 mg/kg bw/day | NOEL ([10]; 90 days, females): 100 mg/kg bw/day | NOEL ([10]; 90 days, males): 30 mg/kg bw/day | Motor activity scores ([10]; males, 100 mg/kg bw/day, week 12, second half of 1-hour recording): slightly higher than those of controls | Findings ([10]; up to 100 mg/kg bw/day, 90 days): No test-article related findings | Malformations, fetuses (litters) ([11]; 125 mg/kg bw/day, of 347(25) evaluated): 3(2) | Malformations, fetuses (litters) ([11]; 500 mg/kg bw/day, of 364(25) evaluated): 2(2) | Malformations, fetuses (litters) ([11]; 1000 mg/kg bw/day, of 327(22) evaluated): 4(3) | Corpora Lutea ([11]; Mean, 125 mg/kg bw/day): 15.4 | Dead Fetuses ([11]; Mean, 125 mg/kg bw/day): 0.0 | Fetal Wt. ([11]; Mean, 125 mg/kg bw/day): 5.7 g | Fetuses, Sex F ([11]; Mean, 125 mg/kg bw/day): 6.8 | Fetuses, Sex M ([11]; Mean, 125 mg/kg bw/day): 7.1 | Implant. Sites ([11]; Mean, 125 mg/kg bw/day): 14.6 | Post- Implant. Loss ([11]; Mean, 125 mg/kg bw/day): 0.7 | Pre- Implant. Loss ([11]; Mean, 125 mg/kg bw/day): 0.8 | Resorptions Early ([11]; Mean, 125 mg/kg bw/day): 0.7 | Resorptions Late ([11]; Mean, 125 mg/kg bw/day): 0.0 | Corpora Lutea ([11]; Mean, 500 mg/kg bw/day): 16.6 | Dead Fetuses ([11]; Mean, 500 mg/kg bw/day): 0.0 | Fetal Wt. ([11]; Mean, 500 mg/kg bw/day): 5.6 g | Fetuses, Sex F ([11]; Mean, 500 mg/kg bw/day): 7.4 | Fetuses, Sex M ([11]; Mean, 500 mg/kg bw/day): 7.2 | Implant. Sites ([11]; Mean, 500 mg/kg bw/day): 15.4 | Post- Implant. Loss ([11]; Mean, 500 mg/kg bw/day): 0.8 | Pre- Implant. Loss ([11]; Mean, 500 mg/kg bw/day): 1.2 | Resorptions Early ([11]; Mean, 500 mg/kg bw/day): 0.8 | Resorptions Late ([11]; Mean, 500 mg/kg bw/day): 0.0 | Corpora Lutea ([11]; Mean, 1000 mg/kg bw/day): 16.9 | Dead Fetuses ([11]; Mean, 1000 mg/kg bw/day): 0.0 | Fetal Wt. ([11]; Mean, 1000 mg/kg bw/day): 5.6 g | Fetuses, Sex F ([11]; Mean, 1000 mg/kg bw/day): 7.4 | Fetuses, Sex M ([11]; Mean, 1000 mg/kg bw/day): 7.5 | Implant. Sites ([11]; Mean, 1000 mg/kg bw/day): 15.8 | Post- Implant. Loss ([11]; Mean, 1000 mg/kg bw/day): 0.9 | Pre- Implant. Loss ([11]; Mean, 1000 mg/kg bw/day): 1.1 | Resorptions Early ([11]; Mean, 1000 mg/kg bw/day): 0.9 | Resorptions Late ([11]; Mean, 1000 mg/kg bw/day): 0.0 | Dead Fetuses ([11]; Total, 125 mg/kg bw/day): 0 | Fetuses, Sex F ([11]; Total, 125 mg/kg bw/day): 170 | Fetuses, Sex M ([11]; Total, 125 mg/kg bw/day): 177 | Implant. Sites ([11]; Total, 125 mg/kg bw/day): 364 | Post- Implant. Loss ([11]; Total, 125 mg/kg bw/day): 17 | Pre- Implant. Loss ([11]; Total, 125 mg/kg bw/day): 20 | Resorptions Early ([11]; Total, 125 mg/kg bw/day): 17 | Resorptions Late ([11]; Total, 125 mg/kg bw/day): 0 | Corpora Lutea ([11]; Total, 500 mg/kg bw/day): 415 | Dead Fetuses ([11]; Total, 500 mg/kg bw/day): 0 | Fetuses, Sex F ([11]; Total, 500 mg/kg bw/day): 185 | Fetuses, Sex M ([11]; Total, 500 mg/kg bw/day): 179 | Implant. Sites ([11]; Total, 500 mg/kg bw/day): 384 | Post- Implant. Loss ([11]; Total, 500 mg/kg bw/day): 20 | Pre- Implant. Loss ([11]; Total, 500 mg/kg bw/day): 31 | Resorptions Early ([11]; Total, 500 mg/kg bw/day): 19 | Resorptions Late ([11]; Total, 500 mg/kg bw/day): 1 | Corpora Lutea ([11]; Total, 1000 mg/kg bw/day): 372 | Dead Fetuses ([11]; Total, 1000 mg/kg bw/day): 0 | Fetuses, Sex F ([11]; Total, 1000 mg/kg bw/day): 162 | Fetuses, Sex M ([11]; Total, 1000 mg/kg bw/day): 165 | Implant. Sites ([11]; Total, 1000 mg/kg bw/day): 347 | Post- Implant. Loss ([11]; Total, 1000 mg/kg bw/day): 20 | Pre- Implant. Loss ([11]; Total, 1000 mg/kg bw/day): 25 | Resorptions Early ([11]; Total, 1000 mg/kg bw/day): 20 | Resorptions Late ([11]; Total, 1000 mg/kg bw/day): 0 | NOAEL for both maternal toxicity and embryo/fetal development ([11]; oral gavage, gestation days 6-20): NOAEL for both maternal toxicity and embryo/fetal development = 1000 mg/kg bw/day | NOAEL of 100 mg/kg bw/day as multiple of estimated dietary exposure [12]: 1500 times
